According to ChEMBL document CHEMBL1121644, “N-(aminophenyl)oxamic acids and esters as potent, orally active antiallergy agents” (1981):
Activity calls are given as the source filed them. The calls are words filed in the database; no cut-off is given here.

Assays:
[1] = test system: Rattus norvegicus; experiment: Antiallergic property in passive cutaneous anaphylaxis (PCA) test in rats upon intraperitoneal administration; type: functional; settings: for ED50: ip
Summary of the method: (§1)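 Male Sprague-Dawley rats (200 g) were sensitized id on the shaved back with 0.05 mL of a 1:100 dilution of rat anti-ovalbumin IgE serum. After 48 h they were challenged iv with 1.0 mL of 0.8% ovalbumin containing 5 mg Evans blue, and killed 40 min later. Wheal area (mm²) was taken as the longest diameter times its perpendicular. ED50 is the dose halving wheal size versus control, from regression over at least four log-spaced doses with five rats per dose.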

[2] = test system: Rattus norvegicus; experiment: Antiallergic property in passive cutaneous anaphylaxis (PCA) test in rats upon oral administration; type: functional; summary of the method: as §1
[3] = test system: Rattus norvegicus; experiment: Percent inhibition using passive cutaneous anaphylaxis (PCA assay) in rat at 1 mg/kg upon oral administration; type: functional
Summary of the method: (§2)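 Rats (male Sprague-Dawley, 200 g) were passively sensitized id with 0.05 mL of 1:100 IgE antiserum raised against ovalbumin. After a 48-h latency they were challenged iv with 0.8% ovalbumin (1.0 mL) plus 5 mg Evans blue. Skin was reflected 40 min later and stained wheals measured as longest diameter × perpendicular (mm²). Results are percent inhibition of wheal size versus control.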

[4] = test system: Rattus norvegicus; experiment: Percent inhibition of wheal size in passive cutaneous anaphylaxis (PCA) test at 50 mg/kg upon intraperitoneal administration; type: functional; settings: ip; summary of the method: as §2
[5] = test system: Rattus norvegicus; experiment: Antiallergic property in passive cutaneous anaphylaxis (PCA) test in rats upon intraperitoneal administration; NA=Not active at 100 mg/kg; type: functional, organism-based; design: dose 100 mg/kg; summary of the method: as §1
[6] = test system: Rattus norvegicus; experiment: Antiallergic property in passive cutaneous anaphylaxis (PCA) test in rats upon oral administration; NA=Not active at 100 mg/kg; type: functional, organism-based; design: dose 100 mg/kg; summary of the method: as §1
[7] = test system: Rattus norvegicus; experiment: Percent inhibition of wheal size in passive cutaneous anaphylaxis (PCA) test at 50 mg/kg (administered orally); type: functional; settings: po; summary of the method: as §2
[8] = test system: Rattus norvegicus; experiment: Percent inhibition of wheal size in passive cutaneous anaphylaxis (PCA) test at 50 mg/kg upon oral administration; type: functional; summary of the method: as §2

| SMILES | ED50 [1] [mg/kg] | ED50 [2] [mg/kg] | also measured |
| --- | --- | --- | --- |
| CCOC(=O)C(=O)Nc1cccc([N+](=O)[O-])c1C#N | 0.4 | 82 |  |
| CCOC(=O)C(=O)Nc1cccc(C(=O)OC)c1C#N | 1.2 | 0.8 |  |
| CCCCCOc1cccc(NC(=O)C(=O)OCC)c1C#N |  |  | Inhibition [1]: 25% |
| N#Cc1c(NC(=O)C(=O)O)cccc1N1CCOCC1 |  |  | inhibition in vivo at 1 mg/kg [3]: 14.1% |
| CCOC(=O)C(=O)Nc1ccc([N+](=O)[O-])cc1C#N |  |  | inhibition in vivo at 50 mg/kg [4]: 33% |
| N#Cc1c(N)cccc1NC(=O)C(=O)O |  |  | inhibition in vivo at 1 mg/kg [3]: 21.2% |
| CCOC(=O)C(=O)Nc1cccc(Br)c1C#N |  |  | ED50 [5]: inactive |
| CCN(CC)c1cccc(NC(=O)C(=O)O)c1C#N |  |  | inhibition in vivo at 1 mg/kg [3]: 99.2% |
| O=C([O-])c1cc(=O)c2c(OCC(O)COc3cccc4oc(C(=O)[O-])cc(=O)c34)cccc2o1.[Na+].[Na+] [CROMOLYN SODIUM] | 8 |  | ED50 [6]: inactive |
| CCOC(=O)C(=O)Nc1cccc(N(C)C(C)C)c1C#N | 0.3 | 1.2 |  |
| COC(=O)c1cccc(NC(=O)C(=O)O)c1C#N |  |  | inhibition in vivo at 1 mg/kg [3]: 24.5% |
| CCOC(=O)C(=O)Nc1cccc(NC(C)=O)c1C#N |  |  | inhibition in vivo at 50 mg/kg [4]: 91%; inhibition in vivo at 50 mg/kg [7]: 91% |
| CCOC(=O)C(=O)Nc1cccc(N2CCN(C)CC2)c1C#N.Cl | 0.04 | 10.3 |  |
| CCOC(=O)C(=O)Nc1cccc(N(CC)CC)c1C#N | 0.7 | 0.9 |  |
| CCOC(=O)C(=O)Nc1ccc(N(C)C)cc1C#N | 1 | 2.4 |  |
| CCNc1cccc(NC(=O)C(=O)O)c1C#N |  |  | inhibition in vivo at 1 mg/kg [3]: 58.9% |
| CNc1cccc(NC(=O)C(=O)[O-])c1C#N.[Na+] |  | 0.07 | inhibition in vivo at 1 mg/kg [3]: 96% |
| CCNc1cccc(NC(=O)C(=O)OCC)c1C#N | 0.03 | 0.03 |  |
| CCOC(=O)C(=O)Nc1ccccc1C#N | 0.4 | 2.9 |  |
| CCOC(=O)C(=O)Nc1cccc(N(C)CC)c1C#N | 0.3 | 0.5 |  |
| CCCCNc1cccc(NC(=O)C(=O)OCC)c1C#N | 0.3 | 0.3 |  |
| CCOC(=O)C(=O)Nc1cccc(F)c1C#N | 1.2 | 59 |  |
| CCOC(=O)C(=O)Nc1cccc(Cl)c1C#N |  |  | inhibition in vivo at 50 mg/kg [4]: 56% |

| SMILES | ED50 [1] [mg/kg] | ED50 [2] [mg/kg] | also measured |
| --- | --- | --- | --- |
| CCOC(=O)C(=O)Nc1cccc(N2CCOCC2)c1C#N | 1.2 | 6.3 |  |
| CCOC(=O)C(=O)Nc1cccc(OC(C)C)c1C#N | 2 | 1 |  |
| CCOC(=O)C(=O)Nc1cc(N(C)C)ccc1C#N | 1.9 | > 100 |  |
| CCOC(=O)C(=O)Nc1cccc(N2CCCCC2)c1C#N | 2.2 |  | ED50 [6]: inactive |
| CCN(C)c1cccc(NC(=O)C(=O)O)c1C#N |  |  | inhibition in vivo at 1 mg/kg [3]: 56.3% |
| CCOC(=O)C(=O)Nc1c(C#N)cccc1N(C)C |  |  | ED50 [5]: inactive |
| CCOC(=O)C(=O)Nc1cccc(NC)c1C#N | 0.2 | 0.1 |  |
| CCCNc1cccc(NC(=O)C(=O)[O-])c1C#N.[Na+] |  |  | % inhibition at 1 mg/kg [3]: 83.1% |
| CCCCNc1cccc(NC(=O)C(=O)[O-])c1C#N.[Na+] |  |  | % inhibition at 1 mg/kg [3]: 93.5% |
| CCOC(=O)C(=O)Nc1cccc(C)c1C#N | 5.3 | 4.6 |  |
| CCOC(=O)C(=O)Nc1cccc(N(C)C)c1C#N | 0.2 | 4.2 |  |
| CCOC(=O)C(=O)Nc1ccc(C(F)(F)F)c(N2CCOCC2)c1C#N | 0.1 | > 100 |  |
| Cc1cccc(NC(=O)C(=O)O)c1C#N |  |  | inhibition in vivo at 1 mg/kg [3]: 32.3% |
| CN(C)c1cccc(NC(=O)C(=O)O)c1C#N |  |  | inhibition in vivo at 1 mg/kg [3]: 54.7% |
| CCOC(=O)C(=O)Nc1cccc(N)c1C#N | 0.05 | 0.07 |  |
| CCCNc1cccc(NC(=O)C(=O)OCC)c1C#N | 0.5 | 0.7 |  |
| CCOC(=O)C(=O)Nc1cccc(S(C)(=O)=O)c1C#N |  |  | ED50 [5]: inactive |
| CCOC(=O)C(=O)Nc1cccc(C(C)C)c1C#N |  |  | ED50 [5]: inactive; inhibition in vivo at 50 mg/kg [8]: 18% |
| CCOC(=O)C(=O)Nc1ccc(N)cc1C#N | 1 | 8.8 |  |
| CC(C)Oc1cccc(NC(=O)C(=O)O)c1C#N |  |  | inhibition in vivo at 1 mg/kg [3]: 75.1% |
| CCOC(=O)C(=O)Nc1cccc(N2CCCC2)c1C#N |  |  | inhibition in vivo at 50 mg/kg [4]: 83%; inhibition in vivo at 50 mg/kg [8]: 83% |
| CCOC(=O)C(=O)Nc1cccc(OC)c1C#N | 5.3 | 55.5 |  |
